We go through 97 compounds from ChEMBL document CHEMBL4513216, “Probing the Open Global Health Chemical Diversity Library for Multistage-Active Starting Points for Next-Generation Antimalarials” (ACS Infect Dis, 2020).

Each structure is given as a SMILES string.

This data set in a line: Toxicity liver stage against HepG2, at 10uM. The note with it: human, HepG2-A16-CD81EGFP cells; read-out: INHIBITION
Also noted: test concentration 10 uM, cell line HepG2-A16-CD81EGFP. It is filed as cell-based. The method in brief: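 Uninfected HepG2-A16-CD81EGFP cells, 3 × 10^3 per well, 1536-well, plated on prespotted compound at 10 μM final, parasite-free screening media added to match infected plates; puromycin 10 μM positive, DMSO 0.5% negative; run in parallel with 48 h PbLuc assay at 37 °C, 5% CO2; viability by CellTiter-Glo luminescence, normalized to controls.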
Turning to `O=C(NCC(O)c1ccsc1)Nc1cccs1` (configuration not stated), the cytotoxicity at 10 µM is -8.29%.
As for `O=C(Nc1nc2c(s1)CN(S(=O)(=O)C1CC1)CC2)C1CC1`, the cytotoxicity at 10 µM is -0.849%.
Take `COc1ccc(C(=O)N2CCO[C@H]3[C@@H](OCC4CC4)CC[C@@H]32)cc1F`: the cytotoxicity at 10 µM stood at 19.1%.
In the case of `CCN1C(=O)CC(c2cccnc2)C12CCN(c1ncc(F)cn1)CC2` (configuration not stated), the cytotoxicity at 10 µM was -8.59%.
Turning to `CCOC1CC2(CCN(c3cnccn3)CC2)c2ccccc21` (configuration not stated), the cytotoxicity at 10 µM was 5.54%.
For `CCOCc1cncc2c1CCN(S(=O)(=O)c1cccc(C)c1)C2` the value was 13.6%; for `O=S(=O)(C1CC1)N1CCc2ncnc(-c3ccc(F)cc3)c2CC1`, -66.5%; for `Cc1ccc(C(=O)N2C[C@@H]3CN(S(C)(=O)=O)CCO[C@@H]3C2)o1`, -2.42%.
For `Cc1nc(N2CCOCC2)nc2c1CCN(c1nccs1)CC2` the value was 7.37%; for `Cc1ccc(N2CC[C@@H]3O[C@@H](c4ccncn4)C[C@H]3C2)nn1`, 10.8%.
For `CCN1CCC2(CC1)CN(C(C)=O)c1ccc(C)cc12` the value was 3.98%.
On to `CCC1=NN2C(=N)/C(=C/c3cccc(Cl)c3)C(=O)N=C2S1`, for which the cytotoxicity at 10 µM was -11.8%.
Regarding `CCC(C)NC(=O)Cn1ncc2c1c(C)nn2CC` (configuration not stated), the cytotoxicity at 10 µM is 3.24%.
`CC(C)n1cc(N2CC(C(=O)N3CCc4ccccc4C3)CC2=O)cn1` (configuration not stated): the cytotoxicity at 10 µM was -153%.
Regarding `CC(=O)N1CCC(C)(c2cc(C(=O)NCC(C)(C)C)nc(C)n2)CC1`, the cytotoxicity at 10 µM was 6.93%.
With `CC(C)c1nccn1-c1nccnc1C1CCCN1Cc1cccnc1` (configuration not stated), the cytotoxicity at 10 µM was determined as 7.77%.
For `Cc1cc(N2CCOC(C)(C(=O)N(C)C)C2)ncn1` (configuration not stated), the cytotoxicity at 10 µM is -0.277%.
Next, `CCC(=O)N1CCC(c2ncc3c(n2)CCNC3)CC1`: -22.5%; `Cc1ccccc1-c1cncc(C2CCN(S(=O)(=O)N(C)C)CC2)n1`: 0.0706%; `O=c1c2ccccc2nc2n1C(CSc1cccc(C(F)(F)F)c1)CN2` (configuration not stated): 12.9%.
Take `CC(C)N(C(=O)Cn1nnnc1CCc1ccccc1)C(C)C`: the cytotoxicity at 10 µM stood at 7.1%.
Consider `CCc1ccc2c(c1)C(CCNC(=O)Cc1cccc(F)c1)C(=O)N2` (configuration not stated), for which the cytotoxicity at 10 µM is -49.1%.
As for `Cc1ccc(-c2noc(CNCC3CN(C)CCO3)n2)cc1F` (configuration not stated), the cytotoxicity at 10 µM is -1.51%.
For the compound `Cc1nc(CN2CCOC3(CCCC3)C2)oc1C`, the cytotoxicity at 10 µM worked out at 4.56%.
`Cc1cc(N(Cc2ccccn2)C2CC2)n2nc(C(F)(F)F)nc2n1`: the cytotoxicity at 10 µM is -5.83%.
`COc1ccccc1CNC(=O)COc1ccc2c(c1)OCC2O` (configuration not stated): the cytotoxicity at 10 µM is -3.75%.
In the case of `CC(C)c1nn(C)c(Cl)c1CNCCn1cccn1`, the cytotoxicity at 10 µM was -9.11%.
For `C=C(C)CN(CC)C(=O)CN1CCCC1C(=O)N(C)C` (configuration not stated) the value was 8.52%; for `CCC(O)CN(c1ccccc1)S(=O)(=O)c1cnc(C)s1` (configuration not stated), -45.6%; for `Cc1noc(C2CCN(Cn3cc(Cl)cn3)CC2)n1`, -11.1%.
`CC(C(=O)NC1(C#N)CCCCC1)N1CCc2c(ncn2C)C1` (configuration not stated): the cytotoxicity at 10 µM is 7.04%.
For `Cc1nnc(CN(C)CC(=O)N2CCCC(C)CC2)n1C` (configuration not stated) the value was 10.6%.
For `Cc1nc(CN2CCCc3cc(OC(F)(F)F)ccc32)oc1C`, the cytotoxicity at 10 µM was 0.889%.
For `O=C(c1ccc(-n2ccnc2)nc1)N1CCN2CCCCC2C1` (configuration not stated) the value was -5.95%; for `Cc1ccc(C2CCCN2S(=O)(=O)N(C)Cc2cnccn2)o1` (configuration not stated), 0.78%; for `CCS(=O)(=O)c1ccc(N2CCC(NC(=O)C3CCCCC3)CC2)cc1`, 12%.
Turning to `CC(=O)N1CCc2cc(Cl)cc(Cl)c2C1`, the cytotoxicity at 10 µM is 11.2%.
Next, `CCC(=O)N(CC)C(c1cccnc1)c1ccc2c(c1)CCO2` (configuration not stated): 2.94%.
In the case of `CCCNC(=O)c1cc(Br)cc(S(=O)(=O)N2CCOCC2)c1F`, the cytotoxicity at 10 µM was -5.12%.
Turning to `COc1ccc(N(C(=O)c2ccc(C)nc2)C(C)C)cc1F`, the cytotoxicity at 10 µM is -3.17%.
As to `CCOc1ccccc1C(CC(=O)Nc1ccccc1)NC(C)=O` (configuration not stated), the cytotoxicity at 10 µM is -2.86%.
On to `CNS(=O)(=O)c1ccc(CNC(=O)c2cc(-c3ccccn3)no2)cc1`, for which the cytotoxicity at 10 µM is -11.4%.
Take `CCc1cc(N2CCC(NC(=O)CCC3CCCO3)CC2)ncn1` (configuration not stated): the cytotoxicity at 10 µM was 8.31%.
Regarding `CC(C)c1ccc(S(=O)(=O)NC2(CC(N)=O)CCC2)cc1`, the cytotoxicity at 10 µM was -2.77%.
In the case of `CCCN(C(=O)CNC1CCc2ncnn2C1)C1=CCCCC1` (configuration not stated), the cytotoxicity at 10 µM is 1.76%.
`O=C(Nc1nccs1)C1CCN(Cc2cccc3c2OCCO3)CC1`: the cytotoxicity at 10 µM was -1.95%.
As for `CC(C)c1ncc(Cl)c(C(=O)N2CCN3CCCCC3C2)n1` (configuration not stated), the cytotoxicity at 10 µM came out at 4.77%.
As to `O=S(=O)(NCc1ccc(S(=O)(=O)N2CCCC2)s1)c1ccc(Cl)cc1`, the cytotoxicity at 10 µM was -44%.
Take `CC(C)c1noc(OCc2cccc(S(=O)(=O)N(C)C)c2)n1`: the cytotoxicity at 10 µM was -45.9%.
For `CN(CCN1CCOC1=O)CC(=O)Nc1ccc(Cl)c(Cl)c1` the value was -52.4%.
For the compound `CCC(CC)CNCC1(S(C)(=O)=O)CCOCC1`, the cytotoxicity at 10 µM was determined as 0.354%.
In the case of `Cc1ncc(CN(C)CC(O)c2cccc(C(F)(F)F)c2)s1` (configuration not stated), the cytotoxicity at 10 µM was 1.86%.
Consider `COc1c(CNC2CCCc3ccccc32)c(C)nn1C` (configuration not stated), for which the cytotoxicity at 10 µM is -0.808%.
As for `Cn1nnc2c1C(COCC1CC1)CN(C(=O)C1=CCCC1)C2` (configuration not stated), the cytotoxicity at 10 µM was -102%.
Turning to `O=C(C1CCOCC1)N1CC[C@H](O)[C@@H]1Cc1cccnc1`, the cytotoxicity at 10 µM was -104%.
Consider `Cc1cc(N2CCC3(CCCN(CCO)C3=O)C2)nc(C)c1C#N` (configuration not stated), for which the cytotoxicity at 10 µM is 7.41%.
For `Cc1ocnc1C(=O)N1CCN(CCOc2ccccc2)CC1` the value was 1.12%; for `CCc1ncc(CN2CCC(CCc3ccccc3)CC2)cn1`, -175%; for `CC1CCN(S(=O)(=O)N2C[C@H](c3ccccc3)[C@@H](N)C2)CC1`, -12.1%.
As to `CCc1ncc(C(=O)N2CCCN(C3CCCCC3)CC2)cn1`, the cytotoxicity at 10 µM is -5.1%.
Next, `CCCN1CCN(C(=O)c2ccc(Cl)cn2)[C@H]2CS(=O)(=O)C[C@H]21`: -4.15%; `CCOCc1nc2c(c(NC(CC)c3ccncc3)n1)CCNCC2` (configuration not stated): -0.0944%.
On to `Cc1nn(C)c(C)c1CN(C(=O)c1cc(Cl)c[nH]c1=O)C(C)C`, for which the cytotoxicity at 10 µM was -3.25%.
`COc1cc(F)ccc1-c1cc(CO)ccn1`: the cytotoxicity at 10 µM was 6.58%.
Consider `COc1cc(C)ccc1OCc1nc(C(=O)N2CCCC2)co1`, for which the cytotoxicity at 10 µM is -42.5%.
Take `c1cn(CC2CC2)c(C2CCN(CCC3CCOC3)CC2)n1` (configuration not stated): the cytotoxicity at 10 µM is -8.64%.
`CCCN(Cc1ccc(OC)nc1)Cc1ccccc1OC`: the cytotoxicity at 10 µM is -5.85%.
Regarding `c1ccc(COC2CCN(Cc3cc4n(n3)CCCNC4)CC2)nc1`, the cytotoxicity at 10 µM came to 2.59%.
With `COC(=O)CC1CCN(C(=O)Nc2ccc(-c3ccn[nH]3)cc2)C1` (configuration not stated), the cytotoxicity at 10 µM turned out to be 3.57%.
On to `CCN1CCN(C2(C(=O)NC3CCCC3)Cc3ccccc3C2)CC1`, for which the cytotoxicity at 10 µM is -13.8%.
Next, `C[C@@H]1CN(C(=O)CCCN2CCOCC2)C[C@@]1(O)C1CC1`: 4.39%.
Next, `Cc1cc(C(=O)N2CCCC3(CN(C)C(=O)O3)C2)c2ccc(F)cc2n1` (configuration not stated): 3.05%; `Cc1ccsc1CN1CCC(c2cc(C(C)C)n[nH]2)CC1`: 1.13%.
For the compound `O=C(C1CNCCO1)N1CCCC(c2ccccc2)(c2ccccc2)C1` (configuration not stated), the cytotoxicity at 10 µM came out at 12.2%.
Regarding `Cc1nc(-c2cccc(N3CCC(NC4CCOCC4)CC3)c2)cs1`, the cytotoxicity at 10 µM was -10.1%.
For `CCOc1ccccc1C(=O)N1CCCC(O)(CN(C)C)C1` (configuration not stated) the value was -1.73%; for `Cn1ccnc1CN1CCCC(CCc2ccc(F)c(F)c2)C1` (configuration not stated), -6.9%.
Next, `OCCNc1cc(-c2nccnc2N2CCCC2)c2cc[nH]c2n1`: -7.57%; `CCc1nc(C2CCCN(C(=O)c3ccccc3O)C2)no1` (configuration not stated): -7.39%.
Consider `O=C(NCC(=O)N1CCCC1)c1nn(-c2ccccc2F)cc1O`, for which the cytotoxicity at 10 µM was found to be 6.53%.
For `O=C(O)c1cccc(S(=O)(=O)N2CCOc3ccccc32)c1` the value was -5.92%; for `O=C(CCc1ccco1)N1CCCC(n2cccn2)C1` (configuration not stated), -8.8%; for `CCNc1cc2c(nn1)CCN(C(=O)c1ccsc1)C2`, -13.7%.
For `CN1CCN(c2cc(CNC(=O)Cn3cccn3)ccn2)CC1` the value was -11.6%; for `Cc1csc(N2CCCN(C(=O)c3csc(C)n3)CC2)n1`, -3.96%.
With `CCc1noc(C(C)N2CCC(O)CC2)n1` (configuration not stated), the cytotoxicity at 10 µM stood at 0.26%.
Next, `CCn1ccnc1CN1CCOC(Cn2cccn2)C1` (configuration not stated): -14.7%; `Cc1ccc(NS(=O)(=O)c2cc3c(c(C(=O)O)c2)OCCO3)cc1C`: -15.3%.
For the compound `c1cnnc(NCC2CN(CCN3CCCCC3)CCO2)c1` (configuration not stated), the cytotoxicity at 10 µM is -11.9%.
For the compound `CCn1c(C)cc(C(=O)N2CCCC(n3nc(C)nc3C)C2)c1C` (configuration not stated), the cytotoxicity at 10 µM is -11.4%.
Regarding `Cc1cccc(-c2nc(CN3CCc4c(ncn4C)C3)no2)c1`, the cytotoxicity at 10 µM was -9.42%.
In the case of `Cc1csc(N2CCCN(C(=O)c3c(C)oc(C)c3C)CC2)n1`, the cytotoxicity at 10 µM worked out at 3.75%.
Take `Cc1nc(C2CCCN2Cc2ncc(C(C)C)o2)no1` (configuration not stated): the cytotoxicity at 10 µM is 4.31%.
As to `CC1CCN(S(=O)(=O)NCc2ccccc2Cn2cncn2)CC1`, the cytotoxicity at 10 µM was -2.72%.
Next, `Cc1cnn(CC2CCCN2Cc2nc3ccccc3nc2C)c1` (configuration not stated): -1.35%; `CN(C)C(=O)COC1COC2(CCN(CC3CC3)CC2)C1` (configuration not stated): -108%.
For `Cc1cccc(CN2CCN3C[C@H](Oc4cncnc4)C[C@H]3C2)n1` the value was -91.9%.
